In ChEMBL document CHEMBL3994584, “Identification of novel fluorescent probes preventing PrPSc replication in prion diseases” (Eur J Med Chem, 2017):
Calls of active or inactive are those of the source. The calls are words filed in the database; no cut-off is given here.

Key:
[1] = Cytotoxicity against mouse ScN2a cells assessed as cell viability at 1 uM after 5 days by MTT assay relative to control; assay type: cell-based; conditions: read-out: Activity
Summary of the method: (§1)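 ScN2a cells were seeded in MEM at 2.5×10^4 cells/mL and allowed to settle for 2 h. Compounds (DMSO stock, diluted in EtOH then medium) were added at 0.1, 1 and 10 μM for 5 days at 37 °C under 5% CO2. MTT (5 mg/mL) was applied for 3 h and solubilized with DMSO/2-propanol. Plates were read at 570/690 nm. Viability is given as % of untreated control, mean ± SD of three independent experiments.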

[2] = Cytotoxicity against mouse ScN2a cells assessed as growth inhibition at 1 uM after 5 days by MTT assay relative to control; assay type: cell-based; conditions: read-out: GI; summary of the method: as §1
[3] = Cytotoxicity against mouse ScN2a cells assessed as cell viability at 0.1 uM after 5 days by MTT assay relative to control; assay type: cell-based; conditions: read-out: Activity; summary of the method: as §1
[4] = Cytotoxicity against mouse ScN2a cells assessed as cell viability at 10 uM after 5 days by MTT assay relative to control; assay type: cell-based; conditions: read-out: Activity; summary of the method: as §1
[5] = species on record: Mus musculus; test: Antiprion activity against mouse prion protein RML infected mouse ScN2a cells assessed as proteinase K-resistant PrPSc level at 0.1 uM incubated for 5 days followed by proteinase K digestion by Western blot method relative to control
Summary of the method: (§2)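 RML-infected ScN2a cells were treated with 0.1, 1 and 10 μM for 5 days, with DMSO ≤0.1% final. Lysates (500 μg protein) were digested with 10 μg PK for 1 h at 37 °C, stopped with 2 mM PMSF and ultracentrifuged. Pellets were run on SDS-PAGE and immunoblotted with anti-PrP Fab W226, with ECL detection. Densitometry gave PK-resistant PrPSc over total PrP, with untreated set to 100%. Three independent experiments.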

[6] = species on record: Mus musculus; test: Antiprion activity against mouse prion protein RML infected mouse ScN2a cells assessed as proteinase K-resistant PrPSc level at 1 uM incubated for 5 days followed by proteinase K digestion by Western blot method relative to control; summary of the method: as §2
[7] = species on record: Mus musculus; test: Antiprion activity against mouse prion protein RML infected mouse ScN2a cells assessed as proteinase K-resistant PrPSc level at 10 uM incubated for 5 days followed by proteinase K digestion by Western blot method relative to control; summary of the method: as §2
[8] = test system: N2a; test: Effect on cellular prion protein level in mouse N2A cells up to 10 uM incubated for 5 days by Western blot method; assay type: functional, cell-based
Summary of the method: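 Non-infected N2a cells were treated at 0.1, 1 and 10 μM for 5 days. Lysates (50 µg protein, no PK digestion) were immunoblotted with anti-PrP Fab W226. PrPC was normalized to actin, with untreated controls set to 100%. Done in triplicate.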

[9] = Antiprion activity against mouse prion protein RML infected mouse ScN2a cells assessed as reduction in proteinase K-resistant PrPSc level incubated for 5 days followed by proteinase K digestion by Western blot method; conditions: 120 h; summary of the method: as §2

SMILES	EC50 ([9]; read-out: EC50) [nM]	EC50 ([9]; read-out: pEC50 (converted)) [nM]	also measured
CN(CCCCNc1c2c(nc3ccccc13)CCCC2)CCCNc1c2c(nc3ccccc13)CCCC2	–	–	viability at 120 h, 1 µM [1]: 76.9%; inhibition at 120 h, 1 µM [2]: > 20%
COC(=O)C1=CC2=NC(N/N=C/c3ccc4ccccc4n3)=C3CC=CN3C2C=C1 (centres undefined)	–	–	viability at 120 h, 0.1 µM [3]: 92.6%; viability at 120 h, 1 µM [1]: 88.2%; viability at 120 h, 10 µM [4]: 45.4%; inhibition at 120 h, 1 µM [2]: > 20%
c1ccc2c(NCCCCCCCCNc3c4c(nc5ccccc35)CCCC4)c3c(nc2c1)CCCC3	–	–	viability at 120 h, 1 µM [1]: 0.7%; inhibition at 120 h, 1 µM [2]: > 20%
CC1=CC2=NC(N/N=C/c3ccnc4ccccc34)=C3CC=CN3C2C=C1C (centres undefined)	–	–	viability at 120 h, 0.1 µM [3]: 96.7%; viability at 120 h, 1 µM [1]: 98.6%; viability at 120 h, 10 µM [4]: 86.5%; Activity [5]: 137%; Activity [6]: 100%; Activity [7]: 29%; Activity [8]: inactive
COC(=O)C1=CC2=NC(N/N=C/c3ccnc4ccccc34)=C3CC=CN3C2C=C1 (centres undefined)	–	–	viability at 120 h, 0.1 µM [3]: 72.6%; viability at 120 h, 1 µM [1]: 89.3%; viability at 120 h, 10 µM [4]: 67.1%; Activity [5]: 104%; Activity [6]: 131%; Activity [7]: 30%; Activity [8]: inactive
C1=CC2=NC(N/N=C/c3ccnc4ccccc34)=C3NC=CN3C2C=C1 (centres undefined)	–	–	viability at 120 h, 0.1 µM [3]: 94.4%; viability at 120 h, 1 µM [1]: 98.5%; viability at 120 h, 10 µM [4]: 83.2%; Activity [5]: 178%; Activity [6]: 131%; Activity [7]: 30%; Activity [8]: inactive
C(=C\c1cccs1)/NNc1nc2ccccc2n2cccc12	–	–	viability at 120 h, 0.1 µM [3]: 78.9%; viability at 120 h, 1 µM [1]: 81.9%; viability at 120 h, 10 µM [4]: 80.7%; Activity [5]: 88%; Activity [6]: 79%; Activity [7]: 72%; Activity [8]: inactive
C(=C\c1ccco1)/NNc1nc2ccccc2n2cccc12	–	–	viability at 120 h, 0.1 µM [3]: 96.8%; viability at 120 h, 1 µM [1]: 88.5%; viability at 120 h, 10 µM [4]: 71.4%; Activity [5]: 105%; Activity [6]: 86%; Activity [7]: 35%; Activity [8]: inactive
Cc1cccc(Nc2nc(-c3ccc(-c4ccc(OC(C)C)nc4)cc3)cs2)n1	5860	5890	–
Cc1cccc(Nc2nc(-c3ccc(-c4ccnc(N(C)C)c4)cc3)cs2)n1	123	123	–
Cc1ccc(Nc2nc(-c3ccc(-c4ccccn4)s3)cs2)nc1	1230	1230	–
COc1ccc(-c2csc(Nc3ccccc3)n2)cc1OC	8200	8130	–
Cc1cccc(Nc2nc(-c3cc4ccccc4o3)cs2)n1	1460	1450	–
c1ccc(-c2cc(-c3csc(Nc4ccc(-c5cnco5)cc4)n3)on2)cc1	57	57.5	–
CN1CCN(c2cc(-c3ccc(-c4csc(NC(=O)C5CC5)n4)cc3)ccn2)CC1	682	676	–
C1=CC2=NC(N/N=C/c3ccc4ccccc4n3)=C3CC=CN3C2C=C1 (centres undefined)	–	–	viability at 120 h, 0.1 µM [3]: 87.6%; viability at 120 h, 1 µM [1]: 94.8%; viability at 120 h, 10 µM [4]: 90.9%; Activity [5]: 54%; Activity [6]: 47%; Activity [7]: 34%; Activity [8]: inactive
Cc1cccc(Nc2nc(-c3ccc(-c4cccnc4)cc3)cs2)n1	68	69.2	–
COc1ccc(-c2csc(Nc3cccnc3)n2)cc1OC	28000	28200	–
c1ccc2nc(Nc3nc(-c4ccncc4)cs3)ccc2c1	310	309	–
COc1ccc(Nc2nc(-c3cc(-c4ccccc4)no3)cs2)nc1	230	229	–
Cc1cccc(Nc2nc(-c3ccncc3)cs2)n1	1000	1000	–

SMILES	EC50 ([9]; read-out: EC50) [nM]	EC50 ([9]; read-out: pEC50 (converted)) [nM]	also measured
Cc1cccc(Nc2nc(-c3ccc(-c4ccc(N5CCN(C)CC5)nc4)cc3)cs2)n1	96	95.5	–
COc1ccc(-c2csc(Nc3ncccn3)n2)cc1OC	3940	3980	–
C1=CC2C(=NC(N/N=C/c3ccnc4ccccc34)=C3CC=CN32)N=C1 (centres undefined)	–	–	viability at 120 h, 0.1 µM [3]: 104%; viability at 120 h, 1 µM [1]: 98.6%; viability at 120 h, 10 µM [4]: 75.6%; Activity [5]: 128%; Activity [6]: 144%; Activity [7]: 83%; Activity [8]: inactive
Cc1cccc(Nc2nc(-c3ccc(-c4ccncc4C)cc3)cs2)n1	618	617	–
COc1ccc(NC(=O)c2csc(Nc3ccc(C)cn3)n2)cc1OC	2440	2450	–
FC(F)(F)c1csc(Nc2ccc3ccccc3n2)n1	8660	8710	–
Cc1cccc(Nc2nc(-c3ccc(N4CCN(C)CC4)cc3)cs2)n1	840	832	–
c1ccc2nc(Nc3nc(-c4cc5ccccc5o4)cs3)ccc2c1	920	912	–
COc1ccc(-c2csc(Nc3cc(C)ccn3)n2)cc1OC	1000	1000	–
COc1ccc(-c2csc(Nc3ccc(C)cn3)n2)c(OC)c1	3130	3160	–
c1ccc(-c2csc(Nc3ccc4ccccc4n3)n2)cc1	3080	3090	–
Cc1ccc(Nc2nc(-c3ccccn3)cs2)nc1	860	851	–
COc1ccc(-c2csc(Nc3cnccn3)n2)cc1OC	15600	15500	–
COc1cc2c(cc1OC)-c1nc(Nc3ccc(C)cn3)sc1C2	5590	5620	–
COc1ccnc(Nc2nc(-c3cc(-c4ccccc4)no3)cs2)c1	250	251	–
COc1ccc(-c2csc(Nc3ncccc3C)n2)cc1OC	7290	7240	–
COc1ccc(-c2csc(Nc3ccccn3)n2)cc1OC	1220	1230	–
CN1CCN(c2ccc(-c3ccc(-c4csc(NC(=O)C5CC5)n4)cc3)cn2)CC1	70	70.8	–
CC(=O)Nc1ccc(-c2csc(Nc3ccccn3)n2)cc1	8500	8510	–
Cc1cccc(Nc2nc(-c3ccc(O)cc3O)cs2)n1	3900	3890	–
COCCOc1ccc(-c2ccc(-c3csc(Nc4cccc(C)n4)n3)cc2)cn1	137	138	–

SMILES	EC50 ([9]; read-out: EC50) [nM]	EC50 ([9]; read-out: pEC50 (converted)) [nM]	also measured
COCCOc1cc(-c2ccc(-c3csc(Nc4cccc(C)n4)n3)cc2)ccn1	153	155	–
FC1=CC2=NC(N/N=C/c3ccnc4ccccc34)=C3NC=CN3C2C=C1 (centres undefined)	–	–	viability at 120 h, 0.1 µM [3]: 87.7%; viability at 120 h, 1 µM [1]: 92.6%; viability at 120 h, 10 µM [4]: 72.9%; Activity [5]: 76%; Activity [6]: 34%; Activity [7]: 31%; Activity [8]: inactive
Cc1ccc(Nc2nc(-c3ccncc3)cs2)nc1	1570	1580	–
c1ccc(-c2cc(-c3csc(Nc4ccncc4)n3)on2)cc1	4420	4470	–
c1cc(-c2csc(Nc3ccc(-c4cnco4)cc3)n2)ccn1	124	123	–
O=C(Nc1nc(-c2ccc(-c3ccncc3)cc2)cs1)C1CC1	173	174	–
COc1ccc(-c2csc(Nc3ccncc3)n2)cc1OC	6380	6460	–
NS(=O)(=O)c1ccc(Nc2nc(-c3ccc(O)c(O)c3)cs2)cc1	13500	13500	–
Cc1ccc(Nc2nc(-c3ccccc3)cs2)nc1	7880	7940	–
C1=CC2=NC(N/N=C/c3ccnc4ccccc34)=C3CC=CN3C2C=C1 (centres undefined)	–	–	viability at 120 h, 0.1 µM [3]: 92.3%; viability at 120 h, 1 µM [1]: 88.3%; viability at 120 h, 10 µM [4]: 87%; Activity [5]: 90%; Activity [6]: 78%; Activity [7]: 27%; Activity [8]: inactive
COc1ccc(-c2csc(N(C)c3ccc4ccccc4n3)n2)cc1OC	140	141	–
Cc1ccc(Nc2nc(-c3cc(-c4ccccc4)no3)cs2)nc1	940	933	–
c1ccc(-c2cc(-c3csc(Nc4ccc5ccccc5n4)n3)on2)cc1	800	794	–
COCC(=O)Nc1nc(-c2ccc(-c3ccccc3)cc2)cs1	1590	1580	–
COc1ccc2c(C)cc(N/N=C/c3ccnc4ccccc34)nc2c1	–	–	viability at 120 h, 0.1 µM [3]: 93.9%; viability at 120 h, 1 µM [1]: 84.8%; viability at 120 h, 10 µM [4]: 83.8%; Activity [5]: 88%; Activity [6]: 77%; Activity [7]: 13%; Activity [8]: inactive
COc1ccc(-c2csc(Nc3ccc(C)cn3)n2)cc1	3030	3020	–
COc1ccc(-c2csc(Nc3ccc(C(F)(F)F)cn3)n2)cc1OC	2530	2510	–
CC(=O)Nc1nc(-c2ccc(-c3ccccc3)cc2)cs1	119	120	–
COc1ccc(-c2ccc(-c3csc(Nc4cccc(C)n4)n3)cc2)cn1	140	141	–
